This passage reports Activity, GI50 and MIC results from ChEMBL document CHEMBL1144690, “Isolation of cytotoxic metabolites from targeted peruvian amazonian medicinal plants” (2008).

Structures are written as SMILES. Converted amounts (≈) assume the structure as drawn. The source made the active and inactive calls.

The subject of experiment [1] is Mycobacterium tuberculosis. Put plainly: Antimicrobial activity against Mycobacterium tuberculosis H37Rv at 25 ug/ml. Type of experiment: functional, organism-based.
A further experiment concerns NCI-H460. Put plainly: Cytotoxicity against human H460 cells. Type of experiment: functional. The procedure, abridged:
(§1)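 Cells in 96-well plates exposed to serial dilutions of test sample (maximum 62.5 µg/mL for crude extract and fractions) or solvent-dilution controls for 48 h at 37 °C. Growth measured colorimetrically by sulforhodamine B staining, with percent inhibition taken against controls. GI50 is the concentration giving 50% absorbance reduction versus solvent controls, obtained by linear regression.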

The next experiment concerns Vero. Put plainly: Cytotoxicity against african green monkey Vero cells. Type of experiment: functional. Particulars: Chlorocebus sabaeus. The procedure, abridged:
as §1

In another experiment the test system is MCF7. Briefly: Cytotoxicity against human MCF7 cells. Type of experiment: functional. The gist of the method:
as §1

Another experiment deals with PC-3. Put plainly: Cytotoxicity against human PC3 cells. Type of experiment: functional. The gist of the method: as §1
The subject of another experiment is HT-29. Briefly: Cytotoxicity against human HT29 cells. Type of experiment: functional. The procedure, abridged:
as §1

Another experiment deals with M14. Briefly: Cytotoxicity against human M14 cells. Type of experiment: functional. The gist of the method: as §1
Another experiment concerns DU-145. Put plainly: Cytotoxicity against human DU145 cells. Type of experiment: functional. The gist of the method:
as §1

A further experiment relates to K562. Put plainly: Cytotoxicity against human K562 cells. Type of experiment: functional. The procedure, abridged:
as §1

A further experiment has as its system ME-180. Briefly: Cytotoxicity against human ME180 cells. Type of experiment: functional. The gist of the method: as §1
For experiment [2], the system named is Mycobacterium tuberculosis. Put plainly: Antimicrobial activity against Mycobacterium tuberculosis H37Rv. Type of experiment: functional. The gist of the method:
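Tetrazolium microplate assay (TEMA) run in vitro against the drug-sensitive M. tuberculosis H37Rv strain.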

Usually GI50 stands for the concentration at which growth is held to half of that of the control. Regarding `COc1ccc(CCC(=O)c2c(O)cc(O)cc2OC)cc1`, the result in experiment [1] was inactive. Besides, the GI50 with NCI-H460 is 44.7 µg/mL (≈ 148 µM); in the experiment with Vero, 40.4 µg/mL (≈ 134 µM); in the experiment with MCF7, 22.9 µg/mL (≈ 75.7 µM); in the experiment on PC-3, 46.3 µg/mL (≈ 153 µM); with HT-29, 35.5 µg/mL (≈ 117 µM); in the experiment with M14, 40.3 µg/mL (≈ 133 µM). Besides, the concentration for 50% growth inhibition (GI50) with DU-145 was determined as 41.7 µg/mL (≈ 138 µM); in the experiment on K562, 7.4 µg/mL (≈ 24.5 µM).
In the case of `Cc1cc(O)c2c(c1)C(=O)c1ccc(O)c(O)c1C2=O`, in experiment [1], the outcome was inactive. Moreover, the 50% growth inhibitory concentration (GI50) was found to be 4.8 µg/mL (≈ 17.8 µM) in the experiment on NCI-H460; 7.3 µg/mL (≈ 27 µM) with MCF7; 8.7 µg/mL (≈ 32.2 µM) with PC-3; 13.2 µg/mL (≈ 48.8 µM) with ME-180; 6.5 µg/mL (≈ 24.1 µM) in the experiment on HT-29; 13.6 µg/mL (≈ 50.3 µM) in the experiment with M14. In addition, the values for the GI50 in the experiment with DU-145 and in the experiment with K562 were 7.9 µg/mL (≈ 29.2 µM) and 12.5 µg/mL (≈ 46.3 µM), respectively.
For `COc1cc(O)cc(O)c1C(=O)CCc1ccc2c(c1)OCO2`, the outcome in experiment [1] was inactive. Further, the GI50 in the experiment on NCI-H460 turned out to be 27.4 µg/mL (≈ 86.6 µM); in the experiment with Vero it was 28.4 µg/mL (≈ 89.8 µM); in the experiment on MCF7, 18.9 µg/mL (≈ 59.8 µM); in the experiment on PC-3, 24.5 µg/mL (≈ 77.5 µM); in the experiment on HT-29, 27.6 µg/mL (≈ 87.3 µM); with M14 it was 23.4 µg/mL (≈ 74 µM). The GI50 in the experiment with DU-145 amounted to 22.4 µg/mL (≈ 70.8 µM); in the experiment with K562 it was 8.4 µg/mL (≈ 26.6 µM).
As for `C=C(C)[C@@H]1CC[C@]2(C(=O)O)CC[C@]3(C)[C@H](CC[C@@H]4[C@@]5(C)CC[C@H](O)C(C)(C)[C@@H]5CC[C@]43C)[C@@H]12` [BETULINIC ACID], the outcome in [1] was inactive. In addition, the GI50 in the experiment on NCI-H460 is 29.7 µg/mL (≈ 65 µM); in the experiment on Vero it was 30.6 µg/mL (≈ 67 µM); in the experiment with MCF7, greater than 62.5 µg/mL; in the experiment on PC-3, 31.3 µg/mL (≈ 68.5 µM); in the experiment on ME-180, 27.8 µg/mL (≈ 60.9 µM); in the experiment with HT-29 it was 30.9 µg/mL (≈ 67.7 µM). For the same compound, the concentration for 50% growth inhibition (GI50) worked out at 32.6 µg/mL (≈ 71.4 µM) with M14, 35.3 µg/mL (≈ 77.3 µM) in the experiment on DU-145 and 10.8 µg/mL (≈ 23.6 µM) in the experiment on K562.
A word on the MIC: it is the smallest concentration in the dilution series that meets the test's criterion for growth inhibition. `C/C=C1/CN2CC[C@@]34c5ccccc5N5/C=C6/[C@H]7C[C@@H]8N(CC[C@@]89c8ccccc8N(/C=C(/[C@H]1C[C@H]23)[C@H]54)[C@@H]69)C/C7=C/C` [BISNORDIHYDROTOXIFERINE] showed an MIC in experiment [2] of 12.5 µg/mL (≈ 22.6 µM). The GI50 is 1.6 µg/mL (≈ 2.89 µM) in the experiment with NCI-H460; 2.7 µg/mL (≈ 4.88 µM) in the experiment on Vero; 2 µg/mL (≈ 3.62 µM) with MCF7; 2.1 µg/mL (≈ 3.8 µM) in the experiment with PC-3; 1.9 µg/mL (≈ 3.44 µM) in the experiment on ME-180; greater than 1 µg/mL in the experiment with HT-29. Moreover, the 50% growth inhibitory concentration (GI50) is 1.6 µg/mL (≈ 2.89 µM) with M14, 4.5 µg/mL (≈ 8.14 µM) with DU-145 and less than 1 µg/mL with K562.
On to `Cc1cc(O)c2c(c1)C(=O)c1cccc(O)c1C2=O` [CHRYSOPHANOL], for which, in experiment [1], the result was inactive. Further, the GI50 in the experiment with NCI-H460, in the experiment on Vero, in the experiment with MCF7, in the experiment with PC-3, in the experiment with ME-180 and with HT-29 was greater than 62.5 µg/mL throughout. Besides, the concentration for 50% growth inhibition (GI50) in the experiment with M14, with DU-145 and in the experiment on K562 was greater than 62.5 µg/mL each time.
In the experiment on K562, `C[C@]12C=C[C@@]3(CC[C@H]4[C@@](C)(CCC[C@@]4(C)C(=O)O)[C@@H]3CC1)C2` [MONOGINOIC ACID] registered a GI50 greater than 62.5 µg/mL.
`CCCCCCCCCCCCCC(=O)O[C@@H]1[C@@H](C)[C@@]2(O)[C@@H](C=C(CO)C[C@]3(O)C(=O)C(C)=C[C@@H]23)[C@@H]2C(C)(C)[C@]12OC(C)=O` [PHORBOL MYRISTATE ACETATE] gave a GI50 in the experiment with K562 of 0.00012 µg/mL.
